Experimental data published in paper PMC9924099 (Journal of medicinal chemistry, 2021).
Like-named read-outs stand apart in the source and are kept apart here.

What was measured:
[1] = system: p53^R280K MDA-MB-231 cells; experiment: WST-1 cell proliferation assay; format: cell-based, human; conditions: for inhibition of cell proliferation (in words): MDA-MB-231, 24 h or 72 h; for IC50: Homo sapiens, read-out: IC50, inhibition of cell proliferation
[2] = system: p53^R273H MDA-MB-468 cells; experiment: WST-1 cell proliferation assay; format: cell-based, human; conditions: MDA-MB-468, 24 h or 72 h
[3] = system: WT p53 MCF-7 cells; experiment: WST-1 cell proliferation assay; format: cell-based, human; conditions: MCF-7, 24 h or 72 h; compared to mutant p53 cells
Summary of the method: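 WST-1 assay. Test compound in DMSO was added to cells at 40,000 cells/ml, giving 1% DMSO final, and plated at 4,000 cells/well in duplicate; medium-only wells served as background. Incubation was 24 h or 72 h at 37 °C, then WST-1 for 2 h and OD450 read. Proliferation is expressed as % of DMSO control; triplicate experiments. MCF-7 grown in RPMI 1640, MDA-MB-436 in DMEM.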

[4] = system: p53^R280K MDA-MB-231 cells; experiment: Annexin V staining; format: cell-based, human; conditions: MDA-MB-231, 6 μM or 12 μM, 24 h
[5] = system: p53^R273H MDA-MB-468 cells; experiment: Annexin V staining; format: cell-based, human; conditions: MDA-MB-468, 6 μM or 12 μM, 24 h
[6] = system: WT p53 MCF-7 cells; experiment: Annexin V staining; format: cell-based, human; conditions: MCF-7, 24 h
Summary of the method: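 After 24 h exposure to test compound or DMSO, MCF-7 cells (RPMI 1640, 10% FBS, 1% penicillin/streptomycin, 1% L-glutamine) were scraped, PBS-washed and taken up in Annexin V binding buffer. They were stained with fluorochrome-conjugated Annexin V for 15 min at RT in the dark, then PI staining solution was added. Flow cytometry read-out; % Annexin V-positive cells expressed relative to DMSO.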

[7] = target: p53^R280K in MDA-MB-231 cells (Homo sapiens, UniProt P04637, R280K); experiment: Western blot of p53 expression; format: cell-based; conditions: MDA-MB-231, 6 μM or 12 μM, 24 h
Summary of the method: (§1)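 Cells were treated 24 h with 6 μM or 12 μM test compound or DMSO and lysed in NP-40/Tris-Cl pH 8.0 buffer with protease inhibitors. Load on 4–12% SDS-PAGE was 20 μg for MDA-MB-231 and MDA-MB-468 or 50 μg for MCF-7. After PVDF transfer, blots were probed with p53 DO-1 antibody, reprobed for GAPDH as loading control and developed by ECL.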

[8] = target: p53^R273H in MDA-MB-468 cells (Homo sapiens, UniProt P04637, R273H); experiment: Western blot of p53 expression; format: cell-based; conditions: MDA-MB-468, 6 μM or 12 μM, 24 h
Summary of the method: as §1

[9] = target: WT p53 in MCF-7 cells (Homo sapiens, UniProt P04637); experiment: Western blot of p53 expression; format: cell-based; conditions: MCF-7, 6 μM or 12 μM, 24 h
Summary of the method: as §1

[10] = Log P determination; format: physicochemical; conditions: octanol/sodium phosphate buffer (pH 7.4)

Structure (SMILES) | inhibition of cell proliferation (in words) [1] | inhibition of cell proliferation / sensitivity (in words) [3] | increase in Annexin V stained cells compared to DMSO [6] | mutant p53 expression (western blot) [7] | mutant p53 expression (western blot) [8] | WT p53 expression (western blot) [9] | other results
O=C(CC12CC3CC(CC(C3)C1)C2)N=C=S [Ad-ITC 12, 2-(Adamantan-1-yl)acetyl isothiocyanate] | failed to inhibit the cell proliferation |  |  |  |  |  | 
CC(C)(COC12CC3CC(CC(C3)C1)C2)N=C=S [Ad-ITC 9, 1-(2-Isothiocyanato-2-methylpropoxy)adamantane] | not active in vitro |  |  |  |  |  | 
CC(N=C=S)C12CC3CC(CC(C3)C1)C2 (stereo not shown) [Ad-ITC 4, 1-Isothiocyanato-1-(adamantan-1-yl)ethane] | did not show any significant inhibition |  |  |  |  |  | 
S=C=Nc1ccc(C23CC4CC(CC(C4)C2)C3)cc1 [Ad-ITC 7, 1-(4-Isothiocyanatophenyl)adamantane] | significantly less potent than Ad-ITCs 3, 5, and 6 |  |  |  |  |  | 
CC12CC3CC(C)(C1)CC(N=C=S)(C3)C2 [Ad-ITC 11, 1-Isothiocyanato-3,5-dimethyladamantane] | failed to show any significant inhibition of cell proliferation |  |  |  |  |  | 
C1C2CC3CC1CC(C2)C3 [adamantane, Adamantane, reference compound] | did not inhibit MDA-MB-231 cells proliferation | did not inhibit MCF-7 cell proliferation |  |  |  |  | inhibition of cell proliferation (in words) [2]: did not inhibit MDA-MB-468 cells proliferation
S=C=NC1C2CC3CC(C2)CC1C3 (stereo not shown) [Ad-ITC 2, 2-Isothiocyanatoadamantane] | failed to show any significant inhibition of cell proliferation |  |  |  |  |  | 
CCCC(CN=C=S)C1C2CC3CC(C2)CC1C3 (stereo not shown) [Ad-ITC 10, 2-(1-Isothiocyanatopentan-2-yl)adamantane] | did not show any significant inhibition |  |  |  |  |  | 
S=C=NC12CC3CC(CC(C3)C1)C2 [Ad-ITC 1, 1-Isothiocyanatoadamantane] | failed to show any significant inhibition of cell proliferation |  | did not display any significant increase | no depletion | no depletion | did not decrease WT p53 expression | increase in Annexin V stained cells compared to DMSO [4]: did not induce significant increase in apoptosis; increase in Annexin V stained cells compared to DMSO [5]: did not induce significant increase in apoptosis
S=C=NCC12CC3CC(CC(C3)C1)C2 [Ad-ITC 3, 1-Isothiocyanatomethyladamantane] | dose-dependent activity | remarkably less sensitive | did not display any significant increase | differential decrease in the expression of mutant p53 | differential decrease in the expression of mutant p53 | did not decrease WT p53 expression | IC50 ([1]; MDA-MB-231, 24 h): 24 to 48 µM; IC50 ([1]; MDA-MB-231, 72 h): 24 to 48 µM; increase in Annexin V stained cells compared to DMSO [4]: 2.0-5.1 fold; increase in Annexin V stained cells compared to DMSO [5]: 2.0-5.1 fold
O=C1CNC(=S)N1CCC12CC3CC(CC(C3)C1)C2 [Ad-compound 13, 3-(2-(Adamantan-1-yl)ethyl)-2-thioxoimidazolidin-4-one] | did not inhibit the proliferation | did not inhibit MCF-7 cell proliferation | did not display any significant increase | failed to affect mutant p53 expression | failed to affect mutant p53 expression | did not decrease WT p53 expression | inhibition of cell proliferation (in words) [2]: did not inhibit MDA-MB-468 cells proliferation; increase in Annexin V stained cells compared to DMSO [4]: did not induce significant increase in apoptosis; increase in Annexin V stained cells compared to DMSO [5]: did not induce significant increase in apoptosis
S=C=NCCC12CC3CC(CC(C3)C1)C2 [Ad-ITC 5, 1-Isothiocyanato-2-(adamantan-1-yl)ethane] |  | did not inhibit MCF-7 cell proliferation | did not display any significant increase | differential decrease in the expression of mutant p53 | differential decrease in the expression of mutant p53 | did not decrease WT p53 expression | IC50 ([1]; MDA-MB-231, 24 h): 24 to 48 µM; IC50 ([1]; MDA-MB-231, 72 h): 12 to 24 µM; logP at 18 h [10]: 4.76
S=C=NCCOC12CC3CC(CC(C3)C1)C2 [Ad-ITC 8, 1-(2-Isothiocyanatoethoxy)adamantane] | not active in vitro |  |  |  |  |  | logP at 18 h [10]: 4.42
